The source made the active and inactive calls. The calls are words filed in the database; no cut-off is given here.
Tests used:
[1] = molecular target: Platelet-derived growth factor receptor beta (Homo sapiens) (UniProt P09619); test: Inhibition of PDGFRbeta (unknown origin) at 1 uM by ELISA
HEL [2] = test: Induction of apoptosis in human HEL cells expressing JAK2 V617F mutant cells at 1.25 to 5 uM measured after 48 hrs by AnnexinV-FITC/PI staining based flow cytometry analysis; format: functional, cell-based; conditions: dose 1.25-5 µM
Procedure, shortened: (§1)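 Cells were seeded overnight, then exposed to DMSO or compound for 48 h. They were washed twice in PBS and resuspended in binding buffer with Annexin V-FITC and propidium iodide. After 15 min at room temperature in the dark, cells were analysed by flow cytometry; data are representative of three independent experiments.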

[3] = molecular target: T1, Signal transducer and activator of transcription 3 (Homo sapiens, UniProt P40763); test: Inhibition of IL-6 induced STAT3 transcriptional activity in human HepG2 cells incubated for 1 hr followed by stimulation with IL-6 for 5.5 hrs by luciferase reporter gene assay; format: cell-based
Procedure, shortened: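 STAT3-dependent luciferase reporter assay in HepG2 cells with IL-6 stimulation; IC50 given as mean ± SD of at least three independent experiments.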

[4] = molecular target: T1, Signal transducer and activator of transcription 3; test: Inhibition of STAT3 in human MDA-MB-468 cells assessed as downregulation of MCL-1 protein expression at 1.25 to 5 uM incubated for 24 hrs by western blot analysis; format: cell-based; conditions: dose 1.25-5 µM
Procedure, shortened: (§2)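 Cells were treated for 24 h, then lysed in hot 2% SDS with boiling, and protein was quantified by BCA. Lysates were run on SDS-PAGE, transferred to nitrocellulose and blocked with 3% milk in TBST. Membranes were probed overnight at 4 °C with 1:1000 antibodies to pSTAT3 Tyr705, pSTAT3 Ser727, STAT3, c-Myc, MCL-1, β-actin and GAPDH. Detection used HRP secondaries and ECL.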

MDA-MB-468 [5] = test: Induction of apoptosis in human MDA-MB-468 cells at 1.25 to 5 uM measured after 48 hrs by AnnexinV-FITC/PI staining based flow cytometry analysis; format: functional, cell-based; conditions: dose 1.25-5 µM; procedure, shortened: as §1
[6] = molecular target: T1, Signal transducer and activator of transcription 3; test: Displacement of 5'-FAM-GpYLPQTV-NH2 from His-tagged STAT3-SH2 domain (127 to 722 residues) (unknown origin) assessed as binding rate at 20 uM […] by fluorescence polarization assay; conditions: time 90.0 min
[7] = molecular target: T1, Signal transducer and activator of transcription 3; test: Inhibition of STAT3 phosphorylation at Ser727 residue in human MDA-MB-468 cells measured after 24 hrs by Western blot analysis; format: cell-based; conditions: dose 1.25-5 µM; procedure, shortened: as §2
[8] = molecular target: T1, Signal transducer and activator of transcription 3; test: Inhibition of STAT3 phosphorylation at Ser727 residue in human HEL cells expressing JAK2 V617F mutant measured after 24 hrs by Western blot analysis; format: cell-based; conditions: dose 1.25-5 µM; procedure, shortened: as §2
MDA-MB-468 [9] = test: Induction of cell cycle arrest in human MDA-MB-468 cells assessed as increase in accumulation at G2/M phase after 48 hrs by PI/RNase staining based flow cytometry; format: functional; conditions: dose 1.25-5 µM
Procedure, shortened: (§3)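 Cells were seeded overnight, then exposed to DMSO or increasing compound concentrations for 48 h. They were fixed in ice-cold 80% ethanol overnight, stained with PI containing RNase for 30 min at 37 °C, and analysed by flow cytometry.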

[10] = molecular target: Vascular endothelial growth factor receptor 1 (Homo sapiens) (UniProt P17948); test: Inhibition of VEGFR1 (unknown origin) at 1 uM by ELISA
MDA-MB-468 [11] = test: Antiproliferative activity against human MDA-MB-468 cells overexpressing STAT3 assessed as inhibition of cell growth incubated for 72 hrs by MTT assay; format: functional, cell-based; conditions: MDA-MB-468, 72 h
Procedure, shortened: (§4)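 MTT proliferation assay; MDA-MB-468 grown in DMEM/F-12 and HEL in high-glucose DMEM, each with 10% FBS and penicillin/streptomycin, at 37 °C under 5% CO₂. IC50 given as mean ± SD of at least three independent experiments.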

HEL [12] = test: Induction of cell cycle arrest in human HEL cells expressing JAK2 V617F mutant cells assessed as decrease in accumulation at G1 phase after 48 hrs by PI/RNase staining based flow cytometry; format: functional; conditions: dose 1.25-5 µM; procedure, shortened: as §3
[13] = molecular target: T1, Signal transducer and activator of transcription 3; test: Displacement of 5'-FAM-GpYLPQTV-NH2 from His-tagged STAT3-SH2 domain (127 to 722 residues) (unknown origin) assessed as binding rate at 100 uM […] by fluorescence polarization assay; conditions: time 90.0 min
[14] = molecular target: T1, Signal transducer and activator of transcription 3; test: Displacement of 5'-FAM-GpYLPQTV-NH2 from His-tagged STAT3-SH2 domain (127 to 722 residues) (unknown origin) assessed as binding rate at 50 uM […] by fluorescence polarization assay; conditions: time 90.0 min
MDA-MB-468 [15] = test: Effect on STAT3 expression in human MDA-MB-468 cells at 1.25 to 5 uM measured after 24 hrs by Western blot analysis; format: functional, cell-based; conditions: dose 1.25-5 µM; procedure, shortened: as §2
[16] = molecular target: Receptor tyrosine-protein kinase erbB-2 (Homo sapiens) (UniProt P04626); test: Inhibition of ERBB2 (unknown origin) at 1 uM by ELISA
[17] = molecular target: Insulin-like growth factor 1 receptor (Homo sapiens) (UniProt P08069); test: Inhibition of IGF1R (unknown origin) at 1 uM by ELISA
[18] = molecular target: T1, Signal transducer and activator of transcription 3; test: Inhibition of STAT3 in human HEL cells expressing JAK2 V617F mutant cells assessed as downregulation of c-Myc protein expression at 1.25 to 5 uM incubated for 24 hrs by western blot analysis; format: cell-based; conditions: dose 1.25-5 µM; procedure, shortened: as §2
[19] = molecular target: T1, Signal transducer and activator of transcription 3; test: Inhibition of STAT3 in human MDA-MB-468 cells assessed as downregulation of c-Myc protein expression at 1.25 to 5 uM incubated for 24 hrs by western blot analysis; format: cell-based; conditions: dose 1.25-5 µM; procedure, shortened: as §2
[20] = molecular target: T1, Signal transducer and activator of transcription 3; test: Inhibition of STAT3 phosphorylation at Tyr705 residue in human HEL cells expressing JAK2 V617F mutant measured after 24 hrs by Western blot analysis; format: cell-based; conditions: dose 1.25-5 µM; procedure, shortened: as §2
[21] = molecular target: T1, Signal transducer and activator of transcription 3; test: Binding affinity to His-tagged STAT3-SH2 domain (127 to 722 residues) (unknown origin) by surface plasmon resonance analysis
Procedure, shortened: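 SPR on a Biacore T200 with STAT3 SH2 domain. Analytes were run as concentration series, and KD was taken as the equilibrium constant.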

[22] = molecular target: Receptor tyrosine-protein kinase erbB-4 (Homo sapiens) (UniProt Q15303); test: Inhibition of ERBB4 (unknown origin) at 1 uM by ELISA
[23] = molecular target: T1, Signal transducer and activator of transcription 3; test: Inhibition of STAT3 in human HEL cells expressing JAK2 V617F mutant cells assessed as downregulation of MCL-1 protein expression at 1.25 to 5 uM incubated for 24 hrs by western blot analysis; format: cell-based; conditions: dose 1.25-5 µM; procedure, shortened: as §2
HEL [24] = test: Induction of cell cycle arrest in human HEL cells expressing JAK2 V617F mutant cells assessed as increase in accumulation at G2/M phase after 48 hrs by PI/RNase staining based flow cytometry; format: functional; conditions: dose 1.25-5 µM; procedure, shortened: as §3
HEL [25] = test: Effect on STAT3 expression in human HEL cells expressing JAK2 V617F mutant at 1.25 to 5 uM measured after 24 hrs by Western blot analysis; format: functional, cell-based; conditions: dose 1.25-5 µM; procedure, shortened: as §2
MDA-MB-453 = test: Antiproliferative activity against human MDA-MB-453 cells expressing low levels of STAT3 assessed as inhibition of cell growth incubated for 72 hrs by MTT assay; format: functional, cell-based; conditions: MDA-MB-453, 72 h
Procedure, shortened: (§5)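 MTT proliferation assay on MCF-7 and MDA-MB-453 cells; IC50 given as mean ± SD of at least two independent experiments.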

MDA-MB-468 [26] = test: Induction of cell cycle arrest in human MDA-MB-468 cells assessed as decrease in accumulation at G1 phase after 48 hrs by PI/RNase staining based flow cytometry; format: functional; conditions: dose 1.25-5 µM; procedure, shortened: as §3
MCF7 = test: Antiproliferative activity against human MCF7 cells expressing low levels of STAT3 assessed as inhibition of cell growth incubated for 72 hrs by MTT assay; format: functional, cell-based; conditions: MCF7, 72 h; procedure, shortened: as §5
HEL [27] = test: Antiproliferative activity against human HEL cells harboring JAK2 V617F mutant assessed as inhibition of cell growth incubated for 72 hrs by MTT assay; format: functional, cell-based; procedure, shortened: as §4
[28] = molecular target: T1, Signal transducer and activator of transcription 3; test: Inhibition of STAT3 phosphorylation at Tyr705 residue in human MDA-MB-468 cells measured after 24 hrs by Western blot analysis; format: cell-based; conditions: dose 1.25-5 µM; procedure, shortened: as §2

T1 sequence (P40763 whole entry): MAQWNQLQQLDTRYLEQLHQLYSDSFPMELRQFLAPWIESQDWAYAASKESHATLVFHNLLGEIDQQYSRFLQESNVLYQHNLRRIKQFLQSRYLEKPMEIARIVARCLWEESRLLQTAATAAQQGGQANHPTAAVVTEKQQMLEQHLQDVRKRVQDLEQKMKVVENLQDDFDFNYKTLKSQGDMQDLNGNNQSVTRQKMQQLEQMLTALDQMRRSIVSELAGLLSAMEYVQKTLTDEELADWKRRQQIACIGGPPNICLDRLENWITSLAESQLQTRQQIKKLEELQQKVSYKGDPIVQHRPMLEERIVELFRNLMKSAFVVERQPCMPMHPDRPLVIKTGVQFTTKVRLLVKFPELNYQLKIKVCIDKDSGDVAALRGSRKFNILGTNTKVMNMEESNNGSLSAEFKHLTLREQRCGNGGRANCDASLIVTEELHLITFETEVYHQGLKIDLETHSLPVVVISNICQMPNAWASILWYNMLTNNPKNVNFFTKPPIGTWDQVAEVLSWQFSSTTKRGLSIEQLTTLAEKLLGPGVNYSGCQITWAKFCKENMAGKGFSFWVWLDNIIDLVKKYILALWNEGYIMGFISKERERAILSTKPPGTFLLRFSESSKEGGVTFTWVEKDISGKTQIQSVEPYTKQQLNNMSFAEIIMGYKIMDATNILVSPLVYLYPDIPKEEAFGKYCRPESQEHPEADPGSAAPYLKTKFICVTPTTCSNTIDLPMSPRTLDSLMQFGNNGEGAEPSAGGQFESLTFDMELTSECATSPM
Sequence of Receptor tyrosine-protein kinase erbB-4 (Homo sapiens) (Q15303 whole entry): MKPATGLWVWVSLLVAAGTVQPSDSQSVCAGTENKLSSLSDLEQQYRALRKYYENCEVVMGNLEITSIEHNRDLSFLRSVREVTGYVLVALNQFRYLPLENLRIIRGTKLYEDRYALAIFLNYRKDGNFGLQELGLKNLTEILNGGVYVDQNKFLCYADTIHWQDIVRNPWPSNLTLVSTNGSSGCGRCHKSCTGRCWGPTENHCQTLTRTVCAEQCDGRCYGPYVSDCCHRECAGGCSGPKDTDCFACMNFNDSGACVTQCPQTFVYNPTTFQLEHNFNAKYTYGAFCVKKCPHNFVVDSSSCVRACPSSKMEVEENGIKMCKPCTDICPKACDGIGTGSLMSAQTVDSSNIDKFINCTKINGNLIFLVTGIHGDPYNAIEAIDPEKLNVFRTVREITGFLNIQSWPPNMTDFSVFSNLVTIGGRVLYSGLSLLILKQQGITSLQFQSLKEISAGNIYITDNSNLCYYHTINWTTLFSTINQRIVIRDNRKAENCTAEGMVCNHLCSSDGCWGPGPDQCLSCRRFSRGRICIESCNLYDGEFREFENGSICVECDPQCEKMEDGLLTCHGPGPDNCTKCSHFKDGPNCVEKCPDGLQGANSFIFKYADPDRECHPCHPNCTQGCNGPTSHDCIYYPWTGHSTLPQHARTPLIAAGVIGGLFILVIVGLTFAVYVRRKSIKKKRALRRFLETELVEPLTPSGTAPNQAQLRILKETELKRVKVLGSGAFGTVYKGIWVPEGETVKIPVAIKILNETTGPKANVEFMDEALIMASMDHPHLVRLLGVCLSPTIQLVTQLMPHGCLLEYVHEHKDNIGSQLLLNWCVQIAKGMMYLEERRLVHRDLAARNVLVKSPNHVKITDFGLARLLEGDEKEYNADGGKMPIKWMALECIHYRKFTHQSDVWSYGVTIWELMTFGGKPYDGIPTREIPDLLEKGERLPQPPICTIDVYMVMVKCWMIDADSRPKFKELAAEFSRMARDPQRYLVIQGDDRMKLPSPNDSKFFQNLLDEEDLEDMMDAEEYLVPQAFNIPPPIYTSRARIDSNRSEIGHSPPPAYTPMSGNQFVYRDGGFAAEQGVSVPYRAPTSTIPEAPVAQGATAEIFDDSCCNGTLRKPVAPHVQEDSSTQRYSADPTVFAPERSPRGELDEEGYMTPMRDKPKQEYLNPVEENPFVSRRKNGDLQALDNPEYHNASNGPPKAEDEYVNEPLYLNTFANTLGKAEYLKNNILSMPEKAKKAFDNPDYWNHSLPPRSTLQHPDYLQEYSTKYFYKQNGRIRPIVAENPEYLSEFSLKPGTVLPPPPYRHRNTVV
Sequence of Receptor tyrosine-protein kinase erbB-2 (Homo sapiens) (P04626 whole entry): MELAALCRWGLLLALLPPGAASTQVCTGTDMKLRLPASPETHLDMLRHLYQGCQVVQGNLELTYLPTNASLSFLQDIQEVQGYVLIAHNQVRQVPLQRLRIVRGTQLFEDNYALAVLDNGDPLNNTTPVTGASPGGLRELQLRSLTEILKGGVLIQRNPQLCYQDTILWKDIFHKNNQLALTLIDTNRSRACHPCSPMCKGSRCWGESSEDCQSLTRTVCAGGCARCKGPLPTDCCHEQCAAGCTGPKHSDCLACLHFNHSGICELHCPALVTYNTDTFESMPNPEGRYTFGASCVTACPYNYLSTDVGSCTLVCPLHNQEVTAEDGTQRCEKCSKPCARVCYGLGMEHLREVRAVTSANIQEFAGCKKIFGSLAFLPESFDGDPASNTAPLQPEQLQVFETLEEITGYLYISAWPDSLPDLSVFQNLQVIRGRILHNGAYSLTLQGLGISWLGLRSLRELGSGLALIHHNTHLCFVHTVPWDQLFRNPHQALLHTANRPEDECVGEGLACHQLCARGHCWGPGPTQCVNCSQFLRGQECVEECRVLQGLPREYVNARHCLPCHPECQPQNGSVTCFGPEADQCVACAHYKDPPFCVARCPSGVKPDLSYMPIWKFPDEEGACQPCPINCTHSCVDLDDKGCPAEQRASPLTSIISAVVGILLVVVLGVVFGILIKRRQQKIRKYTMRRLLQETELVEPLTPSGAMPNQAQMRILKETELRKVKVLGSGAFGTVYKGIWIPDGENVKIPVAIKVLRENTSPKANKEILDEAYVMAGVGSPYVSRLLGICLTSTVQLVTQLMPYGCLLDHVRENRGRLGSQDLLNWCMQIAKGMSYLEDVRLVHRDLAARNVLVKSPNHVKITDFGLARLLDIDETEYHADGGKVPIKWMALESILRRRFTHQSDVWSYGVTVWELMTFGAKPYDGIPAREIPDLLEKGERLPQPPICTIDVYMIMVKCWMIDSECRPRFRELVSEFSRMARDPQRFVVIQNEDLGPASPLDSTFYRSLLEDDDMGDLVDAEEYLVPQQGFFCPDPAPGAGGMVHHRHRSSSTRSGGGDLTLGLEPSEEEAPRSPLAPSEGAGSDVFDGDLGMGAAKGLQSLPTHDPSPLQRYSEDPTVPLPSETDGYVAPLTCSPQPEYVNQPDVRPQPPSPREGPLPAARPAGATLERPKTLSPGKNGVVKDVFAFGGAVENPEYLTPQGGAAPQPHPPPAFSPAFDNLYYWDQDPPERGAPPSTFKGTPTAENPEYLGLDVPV
Sequence of Insulin-like growth factor 1 receptor (Homo sapiens) (P08069 31-736 limits assumed): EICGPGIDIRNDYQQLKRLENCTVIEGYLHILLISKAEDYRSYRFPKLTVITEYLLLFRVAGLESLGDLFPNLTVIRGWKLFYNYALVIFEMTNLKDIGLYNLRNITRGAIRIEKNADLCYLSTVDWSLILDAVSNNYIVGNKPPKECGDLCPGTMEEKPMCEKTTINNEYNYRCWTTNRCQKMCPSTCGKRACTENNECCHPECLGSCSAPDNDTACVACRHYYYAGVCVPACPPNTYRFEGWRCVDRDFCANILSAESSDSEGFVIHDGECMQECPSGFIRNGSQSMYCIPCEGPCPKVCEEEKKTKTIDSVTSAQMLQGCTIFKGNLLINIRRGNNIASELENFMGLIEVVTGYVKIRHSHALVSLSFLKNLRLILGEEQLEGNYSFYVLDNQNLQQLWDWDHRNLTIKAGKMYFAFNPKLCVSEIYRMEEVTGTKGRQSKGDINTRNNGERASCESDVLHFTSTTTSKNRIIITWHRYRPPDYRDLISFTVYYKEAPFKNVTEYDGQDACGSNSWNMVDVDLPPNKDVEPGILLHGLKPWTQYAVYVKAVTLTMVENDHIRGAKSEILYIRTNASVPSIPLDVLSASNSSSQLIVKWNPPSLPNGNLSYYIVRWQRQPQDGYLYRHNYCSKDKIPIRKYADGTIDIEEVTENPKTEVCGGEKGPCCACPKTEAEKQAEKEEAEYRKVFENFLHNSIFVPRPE
Sequence of Insulin-like growth factor 1 receptor (Homo sapiens) (P08069 741-1367 limits assumed): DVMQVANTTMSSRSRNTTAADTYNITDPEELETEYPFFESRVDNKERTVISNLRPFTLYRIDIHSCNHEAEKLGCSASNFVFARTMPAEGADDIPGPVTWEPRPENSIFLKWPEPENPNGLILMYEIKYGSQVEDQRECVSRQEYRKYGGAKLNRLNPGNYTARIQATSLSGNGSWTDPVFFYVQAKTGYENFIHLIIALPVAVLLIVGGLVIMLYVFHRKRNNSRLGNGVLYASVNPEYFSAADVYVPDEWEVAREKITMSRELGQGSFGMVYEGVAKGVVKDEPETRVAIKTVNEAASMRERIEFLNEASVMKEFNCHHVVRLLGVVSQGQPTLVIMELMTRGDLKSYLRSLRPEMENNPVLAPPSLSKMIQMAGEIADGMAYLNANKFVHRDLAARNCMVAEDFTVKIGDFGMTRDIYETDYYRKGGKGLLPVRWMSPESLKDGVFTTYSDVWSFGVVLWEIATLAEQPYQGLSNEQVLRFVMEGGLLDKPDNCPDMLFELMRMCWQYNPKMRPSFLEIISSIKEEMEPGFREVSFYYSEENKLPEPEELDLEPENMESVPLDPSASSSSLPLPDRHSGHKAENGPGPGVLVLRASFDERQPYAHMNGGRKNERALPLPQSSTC

| inhibition [1] [%] | IC50 [3] [nM] | inhibition [4] | Activity [6] [%] | inhibition [7] | inhibition [8] | inhibition [10] [%] | IC50 (MDA-MB-468 [11]) [nM] | Activity [13] [%] | Activity [14] [%] | inhibition [16] [%] | inhibition [17] [%] | inhibition [18] | inhibition [19] | inhibition [20] | SMILES | Activity (HEL [2]) | Activity (MDA-MB-468 [5]) | Activity (MDA-MB-468 [9]) | Activity (HEL [12]) | Activity (MDA-MB-468 [15]) | further results |
| --- | --- | --- | --- | --- | --- | --- | --- | --- | --- | --- | --- | --- | --- | --- | --- | --- | --- | --- | --- | --- | --- |
| 0 | 160 | Active | < 10 | Dose-Dependent Effect | Dose-Dependent Effect | 0 | 1040 | < 10 | < 10 | 5.2 | 0 | Active | Active | Dose-Dependent Effect | CCCC(C)Oc1ccc(C(=O)Nc2ccc3nc(SCC(=O)N[C@@H](C)c4ccccc4)sc3c2)c(OC)c1C (stereo not given in full) | Active | Active | Dose-Dependent Effect | Dose-Dependent Effect | inactive | Kd [21]: 62.6 nM; inhibition [22]: 0%; inhibition [23]: Active; Activity (HEL [24]): Dose-Dependent Effect; Activity (HEL [25]): inactive; IC50 (MDA-MB-453): > 20000 nM; Activity (MDA-MB-468 [26]): Dose-Dependent Effect; IC50 (MCF7): > 20000 nM; IC50 (HEL [27]): 2410 nM; inhibition [28]: Dose-Dependent Effect |
| 0 | 67 | Active | < 10 | Dose-Dependent Effect | Dose-Dependent Effect | 0 | 250 | < 10 | < 10 | 9.6 | 0 | Active | Active | Dose-Dependent Effect | CCCC(C)Oc1ccc(C(=O)Nc2ccc3nc(SCC(=O)N[C@@H](C)c4ccc(OC)cc4)sc3c2)c(OC)c1C (stereo not given in full) | Active | Active | Dose-Dependent Effect | Dose-Dependent Effect | inactive | Kd [21]: 53 nM; inhibition [22]: 0%; inhibition [23]: Active; Activity (HEL [24]): Dose-Dependent Effect; Activity (HEL [25]): inactive; IC50 (MDA-MB-453): > 20000 nM; Activity (MDA-MB-468 [26]): Dose-Dependent Effect; IC50 (MCF7): > 20000 nM; IC50 (HEL [27]): 1110 nM; inhibition [28]: Dose-Dependent Effect |

From ChEMBL document CHEMBL4813976, “Rational drug design of benzothiazole-based derivatives as potent signal transducer and activator of transcription 3 (STAT3) signaling pathway inhibitors” (Eur J Med Chem, 2021)
